Source: article PMC10938134 (International Journal for Parasitology: Drugs and Drug …, 2024)

Tests used:
[1] = tested on: bloodstream stage of Trypanosoma brucei brucei; test: Viability assay for T. brucei brucei; assay type: cell-based; details: 24 h
[2] = tested on: redox biosensor hGrx1-roGFP2 in bloodstream T. b. brucei; test: Redox reporter assay for T. brucei brucei; assay type: cell-based, Trypanosoma brucei brucei; details: compound at its EC50 for 1 h; p < 0.001 compared to DMSO-treated parasites
How it was run: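 Exponential-phase bloodstream parasites expressing the redox biosensor were exposed for 1 h to the test compound, with 1% v/v DMSO as vehicle and untreated cells as minimum. Diamide at 500 μM for 20 min gave maximum oxidation. Samples were then incubated for 20 min with 1 mM DTT. Flow cytometry gave % biosensor oxidation relative to these maximum and minimum conditions.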

[3] = Trypanosoma brucei, bloodstream parasites, 24 h incubation, compounds tested at 5 μM

**Q.** How did the EC50 ([1]; Trypanosoma brucei) turn out when `OC[C@H]1O[C@@H]([Se]Cc2ccc3ccccc3n2)[C@H](O)[C@@H](O)[C@@H]1O` [compound 11, Quinolin-2-ylmethyl 1-seleno-β-D-glucopyranoside] was run?
**A.** ~5000 nM

**Q.** And the viability at 5 µM ([1]; Trypanosoma brucei)?
**A.** 57.5 ± 3.8%

**Q.** `COc1ccc2c(C[Se][C@@H]3O[C@H](CO)[C@@H](O)[C@H](O)[C@H]3O)cc(=O)oc2c1` [compound 13, 7-Methoxycoumarin-4-ylmethyl 1-seleno-β-D-glucopyranoside] was tested. Which viability at 5 µM [1, 3] did it give?
**A.** 57.3 ± 0.4%

**Q.** Which EC50 ([1]; bloodstream T. b. brucei, concentration-response curves) does the source give for `N=C(N)c1ccc(N=NNc2ccc(C(=N)N)cc2)cc1` [Ber, Berenil, reference compound] here?
**A.** 430 ± 70 nM

**Q.** With `CC(=O)OC[C@H]1O[C@@H]([Se]Cc2ccc3ccccc3n2)[C@H](OC(C)=O)[C@@H](OC(C)=O)[C@@H]1OC(C)=O` [compound 12, Quinolin-2-ylmethyl 2,3,4,6-tetra-O-acetyl-1-seleno-β-D-glucopyranoside] as the compound, how does the “significant oxidation of the redox biosensor (in words)” value [2] read?
**A.** Except for the quinolino Se-glycoside 12

**Q.** For `COc1ccc2c(C[Se][C@@H]3O[C@H](CO)[C@H](O)[C@H](O)[C@H]3O)cc(=O)oc2c1` [compound 14, 7-Methoxycoumarin-4-ylmethyl 1-seleno-β-D-galactopyranoside], which viability at 5 µM [1, 3] is on record?
**A.** ≤ 50%
